Data as given in ChEMBL document CHEMBL4177525, “Synthesis and evaluation of frentizole-based indolyl thiourea analogues as MAO/ABAD inhibitors for Alzheimer's disease treatment” (Bioorg Med Chem, 2017).
The source made the active and inactive calls. The rule behind the calls is not given here.

Key:
[1] = molecular target: T1, Amyloid beta-binding alcohol dehydrogenase (Homo sapiens, UniProt Q2L8D9); test: Inhibition of ABAD (unknown origin) by spectrophotometric assay
[2] = molecular target: T2, Amine oxidase [flavin-containing] A (Homo sapiens, UniProt P21397); test: Inhibition of human purified MAO-A expressed in insect cell membranes assessed as reduction in conversion of kynuramine to 4-hydroxyquinoline by spectrophotometric assay
T2 sequence (P21397 whole entry): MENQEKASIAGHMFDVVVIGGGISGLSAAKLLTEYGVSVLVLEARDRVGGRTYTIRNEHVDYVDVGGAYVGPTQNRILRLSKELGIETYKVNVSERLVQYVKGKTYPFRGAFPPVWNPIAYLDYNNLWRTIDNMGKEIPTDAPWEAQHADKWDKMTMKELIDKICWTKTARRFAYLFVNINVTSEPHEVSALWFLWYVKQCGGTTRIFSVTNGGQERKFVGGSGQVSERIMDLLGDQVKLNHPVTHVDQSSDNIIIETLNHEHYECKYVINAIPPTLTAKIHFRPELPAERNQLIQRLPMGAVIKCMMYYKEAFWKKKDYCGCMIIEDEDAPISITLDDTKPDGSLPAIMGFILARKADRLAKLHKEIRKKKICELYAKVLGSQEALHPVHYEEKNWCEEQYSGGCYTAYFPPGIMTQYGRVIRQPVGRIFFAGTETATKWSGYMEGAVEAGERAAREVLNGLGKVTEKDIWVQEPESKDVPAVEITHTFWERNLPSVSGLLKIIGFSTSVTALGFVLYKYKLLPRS

Peroxidase = Peroxidase (Raphanus sativus, UniProt K7N5L9); test: Inhibition of horse radish peroxidase assessed as residual activity by amplex red dye based fluorescence assay
Sequence of Peroxidase (K7N5L9 whole entry): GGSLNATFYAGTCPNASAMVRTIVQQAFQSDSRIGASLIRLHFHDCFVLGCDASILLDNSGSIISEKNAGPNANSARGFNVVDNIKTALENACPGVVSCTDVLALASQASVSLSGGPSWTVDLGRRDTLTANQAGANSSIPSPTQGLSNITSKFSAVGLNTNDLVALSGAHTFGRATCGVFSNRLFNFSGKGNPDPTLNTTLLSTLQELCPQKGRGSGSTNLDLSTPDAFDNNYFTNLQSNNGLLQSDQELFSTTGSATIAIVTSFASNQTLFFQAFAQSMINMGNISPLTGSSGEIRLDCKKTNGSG
Procedure, shortened: (§1)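 HRP (0.02 U/mL) given H2O2 20 µM directly as substrate plus Ampliflu Red 20 µM in 50 mM potassium phosphate pH 7.4. Compound at 50 or 5 µM, 1% DMSO; controls DMSO only. Resorufin fluorescence read at ex 535/em 595 nm, 30°C, as remaining HRP activity.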

[3] = molecular target: T3, Amine oxidase [flavin-containing] B (Homo sapiens, UniProt P27338); test: Inhibition of human membrane bound MAO-B expressed in insect cell membranes assessed as reduction in conversion of kynuramine to 4-hydroxyquinoline by spectrophotometric assay; conditions: read-out: IC50
T3 sequence (P27338 whole entry): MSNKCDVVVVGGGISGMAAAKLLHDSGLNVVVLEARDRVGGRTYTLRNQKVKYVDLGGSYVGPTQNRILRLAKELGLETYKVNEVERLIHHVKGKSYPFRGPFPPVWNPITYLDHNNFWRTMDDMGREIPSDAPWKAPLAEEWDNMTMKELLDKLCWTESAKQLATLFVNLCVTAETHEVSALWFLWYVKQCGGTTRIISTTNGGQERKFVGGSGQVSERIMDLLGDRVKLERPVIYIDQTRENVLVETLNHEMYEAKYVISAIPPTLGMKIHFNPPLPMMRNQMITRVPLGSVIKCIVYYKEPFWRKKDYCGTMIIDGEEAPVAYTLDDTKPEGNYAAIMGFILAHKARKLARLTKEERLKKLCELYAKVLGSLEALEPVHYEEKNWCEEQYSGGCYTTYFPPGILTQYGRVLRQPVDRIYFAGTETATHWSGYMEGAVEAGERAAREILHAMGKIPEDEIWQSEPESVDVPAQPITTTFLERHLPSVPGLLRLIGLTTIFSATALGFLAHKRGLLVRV
Procedure, shortened: (§2)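 Human MAO-A or MAO-B expressed in insect cell membranes, diluted 1/4000 (A) or 1/2000 (B). Kynuramine at 2×KM: 60 µM for MAO-A, 30 µM for MAO-B. Assay in 50 mM potassium phosphate pH 7.5, 30°C, 1% DMSO, absorbance at 314 nm. Inhibitor varied over 4 orders of magnitude, up to 100 µM. Linear rates from 8-10 assays fitted by 3-parameter regression with bottom fixed at zero; IC50 ± SE of estimate.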

[4] = Solubility of the compound at 100 uM; assay type: physicochemical
Procedure, shortened: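 Compounds checked for solubility in assay buffer at 100 µM.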

[5] = molecular target: T4, peroxidase (horseradish peroxidase) (Raphanus sativus, UniProt K7N5L9); test: Inhibition of horse radish peroxidase assessed as residual activity at 50 uM by amplex red dye based fluorescence assay; conditions: horseradish peroxidase (isolated enzyme), probe Amplex Red, read-out: Activity
T4 sequence (K7N5L9 whole entry): as the sequence (K7N5L9 whole entry) above
Procedure, shortened: as §1

[6] = Cytotoxicity against CHOK1 cells assessed as reduction in cell viability after 24 hrs by MTT assay; assay type: cell-based, Cricetulus griseus; conditions: chinese hamster, CHO-K1 cells; read-out: LC50
Procedure, shortened: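 CHO-K1 cells grown as ECACC recommends, seeded 8000 per well; compounds from DMSO stocks diluted in F-12 with 10% FBS and 1% pen/strep (final DMSO at most 0.5%), exposed 24 h. Medium then replaced with 10 µM MTT for about 3 h, formazan dissolved in DMSO, absorbance read at 570 nm (650 nm reference). LC50 from control-subtracted triplicates by four-parameter regression; mean ± SEM of 3 independent runs.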

[7] = molecular target: T4, peroxidase (horseradish peroxidase); test: Inhibition of horse radish peroxidase assessed as residual activity at 5 uM by amplex red dye based fluorescence assay; conditions: horseradish peroxidase (isolated enzyme), probe Amplex Red, read-out: Activity
Procedure, shortened: as §1

[8] = molecular target: T2, Amine oxidase [flavin-containing] A; test: Inhibition of human membrane bound MAO-A expressed in insect cell membranes assessed as reduction in conversion of kynuramine to 4-hydroxyquinoline by spectrophotometric assay; conditions: read-out: IC50
Procedure, shortened: as §2

[9] = Quenching activity of the compound assessed as reduction in resorufin fluorescence; assay type: functional
Procedure, shortened: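 Resorufin at 1 µM and 10 µM measured for fluorescence in the presence of compound at 50 µM.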

[10] = Lipophilicity of the compound assessed as capacity factor at pH 3.5 by HPLC analysis; assay type: physicochemical; conditions: buffer
Procedure, shortened: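 Capacity factor k from gradient HPLC on reversed-phase C18 in acid polar organic mode, pH ~3.5.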

[11] = molecular target: T1, Amyloid beta-binding alcohol dehydrogenase; test: Inhibition of ABAD (unknown origin) assessed as residual activity at 100 uM using acetoacetyl-CoA in presence of NADH by spectrophotometric assay relative to control
Procedure, shortened: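 Recombinant ABAD at 0.5 µg/mL with NADH 250 µM and acetoacetyl-CoA 120 µM; compound at 100 µM in 1% DMSO, controls with matching DMSO. Buffer 10 mM HEPES, 0.5% gelatin, pH 7.4 at 37°C. NADH consumption read as falling absorbance at 340 nm; reported as % remaining activity ± SEM from two biological repeats, each with three technical repeats.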

SMILES	IC50 [1] [µM]	IC50 [2]	IC50 (Peroxidase) [µM]	IC50 [3] [µM]	solubility [4]	activity at 50 µM [5] [%]	CC50 at 24 h [6] [µM]	activity at 5 µM [7] [%]	IC50 [8] [µM]	Activity [9]	K [10]	Activity [11] [%]
O=C(C(c1ccccc1)n1cnc2[nH]ncc2c1=S)N1CCCCCC1 (configuration not stated)	0.092											
Oc1c(Cl)cc(NC(=S)Nc2ccc3[nH]ccc3c2)cc1Cl		Not Active	1.06	17	Soluble	23.9	523	48.6	> 100	inactive	3.975	39
